Many of the other results were omitted from the sample, so hits are more common in it than they were.
RORA inh: blocks the human nuclear receptor RORA; P35398; 0.43% of 65,000 active; inhibition, % at 10 µM; CHO-K1 Gal4-RORA LBD luciferase reporter, luminescence;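 active = inhibition above the mean of all tested compounds plus 3 SD, cut at about 52% in these data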;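 note: 0% = RORA-transfected cells with DMSO and 100% = mock-transfected cells lacking RORA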
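test system = CHO-K1 Gal4-RORA LBD luciferase reporter cells | dosing = 10 µM single point | times = 20 h compound treatment, 37 °C | signal = luciferase luminescence | read-out = % inhibition of basal luciferase versus +RORA/-RORA DMSO controls | benchmarks = mock-transfected cells as 100%, +RORA DMSO cells as 0% | replicates = tested once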
Starred values were filed as active, the others as inactive.

SMILES | RORA inh
CC(C)C(=O)N1CCN(CCN=Cc2c(O)n(C)c(=O)n(C)c2=O)CC1 | 5
COc1cc2nc(CN3CC=C(c4ccccc4)CC3)[nH]c(=O)c2cc1OC | 80*
CC1(O)C[C@]2(C)N(O)C3CCCC[C@@H]3N2O1 (stereo partly specified) | 13
O=C1CN=C(c2ccccc2)c2oc3ccc(Br)cc3c2N1 | 10
CCCc1nc2ccccc2c(=O)n1-c1ccccc1OC | -6
C[C@H]1CCC/C=C/C2C[C@H](O)CC2[C@H](O)/C=C/C(=O)O1 (stereo partly specified) | 84*
CN(C)c1nc(-c2ccccc2)[n+](C)s1 | 9
CC(C)=CCSc1nnc([C@@H](N)Cc2c[nH]c3ccccc23)o1 | 15
COc1ccc(C2NCc3ccc4c(c3-n3cccc32)OCO4)cc1O (stereo unspecified) | -50
CC(C)c1cccc(C(C)C)c1OCCn1ccnc1 | 20

Screening results: PubChem, The Scripps Research Institute Molecular Screening Center
